hERG protect: shields human hERG channel from block by proarrhythmic agents | Q12809 | CHO-hERG, FluxOR thallium flux, dofetilide IC70 present | activation (rescue from dofetilide block), less the hit threshold, % at 10 µM | hit rate 0.51% among 310,000 | AID 1511;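 active means activation above the mean of controls blocked by dofetilide plus 5 SD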;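 further: thallium influx through hERG after potassium depolarization seen as dye fluorescence rise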
Cl transport mod: modulators of human KCC2 chloride dependent transport | Q9H2X9 | KCC2 cells, thallium flux FluoZin-2 fluorescence | B-score of Tl+ flux slope (higher = more flux/activation; lower = inhibition) at 10 µM | hit rate 2.2% among 190,000 | AID 1456;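 active means thallium flux slope and its plate-corrected score both differing from the plate sample mean at a set confidence after two filtering rounds, in either direction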;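 further: slope of fluorescence scaled to starting intensity during 10 to 20 s after thallium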
KCNQ1 pot: human KCNQ1 channel potentiation or activation; P51787; CHO-K1 KCNQ1, thallium flux FluxOR fluorescence; hits give high values; hit rate 0.35% among 310,000; AID 2648; B-score at 10 µM;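 active means fluorescence ratio B-score, a plate-corrected score, at least three library SD, with initial intensity B-score within 5 SD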
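Material: CHO-K1 cells stably expressing KCNQ1. Medium: assay buffer for compound exposure, DMSO matched across wells. Reagent: K+/Tl+ depolarizing stimulus. Compound dosing: single-concentration screen. Times: 37 °C overnight plating, 90-min dark dye load, 20-min compound pretreatment. Technique: FluxOR Tl+ flux fluorescence.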
KCNQ1 inh: inhibitors of human KCNQ1 potassium channel. P51787. CHO-K1 KCNQ1, FluxOR thallium flux fluorescence; hits give high values. B-score at 10 µM. hit rate 1.3% among 310,000;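 active means compounds whose thallium flux B-score, printed positive for inhibition, exceeds three library SD while starting fluorescence stays within three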;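 further: channel opened by potassium depolarization with thallium stimulus after 20 min compound exposure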
KCNK9 inh: inhibitors of human KCNK9 two-pore domain potassium channel. Q9NPC2. HEK293 KCNK9, FluxOR thallium flux fluorescence; hits give low values. B-score at 10 µM. hit rate 1.2% among 310,000. AID 488922;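 active means ratio B-score over 3 SD below the library mean, with starting fluorescence within 5 SD of its mean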;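 further: negative B-score means less thallium flux so channel inhibition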
KCNK3 inh: human KCNK3 channel inhibition, primary screen; B-score at 10 µM; hit rate 0.84% among 340,000; CHO-KCNK3 thallium flux, FluxOR fluorescence; hits give low values;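 active means B-score under library mean minus 4 SD, starting fluorescence ratio at most library mean plus 5 SD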;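 further: more negative B-score means stronger inhibition of thallium flux through KCNK3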
KCC2 secondary: confirmation of human KCC2 transport modulators | shares compounds with Cl transport mod | HEK293-KCC2, thallium flux, FluoZin2 fluorescence; hits give high values | normalised thallium flux (F/F0 slope) at 10 µM | hit rate 15% among 3,700 | AID 1713;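 active means thallium flux slope above the same plate's solvent-only control mean plus 3 SD; inconclusive means the two replicate wells disagree; inactive means no significant difference from solvent-only control wells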
KCC2 bumet counter: thallium flux persisting under bumetanide in KCC2 cells, counter-screen secondary assay; hit rate 49% among 3,700; shares compounds with Cl transport mod; normalized thallium flux at 10 µM; HEK293-KCC2 + bumetanide/ouabain, thallium flux FluoZin2; hits give high values;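 active means thallium entry rate above the same plate's blocked-transporter control wells by more than 3 SD; inconclusive means the two repeat wells disagree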;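 further: raw slope of fluorescence over initial fluorescence between 10 and 20 s after thallium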
KCC2 sec2: KCC2 (human) modulation, second secondary assay | shares compounds with Cl transport mod | HEK293-KCC2, thallium flux FluoZin2 fluorescence; actives lie on both sides; F/F0 rise rate, 10–20 s post-thallium | normalized thallium flux at 10 µM | hit rate 23% among 3,700 | AID 1715;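 active means thallium flux slope more than 3 SD above or below the plate's solvent-only control mean, mostly below; inconclusive means the two repeat wells disagreed; inactive means no significant shift from solvent-only controls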;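 further: raw slope with 0.1% DMSO as baseline and bumetanide as block control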
HEK293 Tl flux: parental HEK flux effect, counter-screen; shares compounds with Cl transport mod; HEK293 parental cells, thallium flux FluoZin2, ouabain; baseline-ratio fluorescence slope, 10–20 s after thallium; thallium flux rate (normalised fluorescence) at 10 µM; hit rate 46% among 3,700; AID 1716;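 active means thallium flux rate significantly above the same plate's solvent-only control wells, beyond their mean plus 3 SD; inconclusive means the two replicate wells gave conflicting results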
KCC2 retest ouab: confirmation of human KCC2 modulators with ouabain; AID 1717; raw Tl+ flux slope (below DMSO = inhibition, above = activation) at 10 µM; hit rate 48% among 3,700; HEK293-KCC2, thallium flux FluoZin2 fluorescence; bidirectional: low = inhibitor, high = activator; shares compounds with Cl transport mod;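 active means thallium flux slope beyond 3 SD from same-plate DMSO control mean in most replicates, usually higher, sometimes lower; inconclusive means repeat tests gave conflicting results; inactive means no significant difference from controls in most replicates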;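 further: slope of initial-normalized fluorescence between seconds 10 and 20 after thallium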
HEK293 Tl flux2: counter-screen for KCC2 modulators: effect in parental HEK293 cells; shares compounds with Cl transport mod; thallium flux FluoZin-2 fluorescence slope; thallium flux slope at 10 µM; hit rate 33% among 3,700;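 active means thallium flux slope above the same plate's solvent-control mean plus 3 SD in both duplicate wells; inconclusive means duplicate wells that disagreed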;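 further: run without ouabain in cells lacking the KCC2 cotransporter; slope of fluorescence scaled to its starting value between 10 and 20 s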
Starred values were filed as active, the others as inactive; i = inactive; ? = inconclusive; . = no result shown. Sampled rows, rich in hits. Any-hit rate of the full collection: about 4.1%.

SMILES	hERG protect	Cl transport mod	KCNQ1 pot	KCNQ1 inh	KCNK9 inh	KCNK3 inh	KCC2 secondary	KCC2 bumet counter	KCC2 sec2	HEK293 Tl flux	KCC2 retest ouab	HEK293 Tl flux2
O=C(O)CC(=O)NC12CC3CC(CC(C3)C1)C2	-10	0.31	i	i	i	i	0.0092	0.0062	0.035	0.0079	0.022	?
O=C(CN1CCN(C(C(=O)Nc2cc(C(F)(F)F)ccc2Cl)c2ccccc2)CC1)NC1CC1 (configuration not stated)	.	.	.	.	.	i	.	.	.	.	.	.
COc1cc(C(C)=O)ccc1OCCN1CCC(Cc2ccccc2)CC1	-15	-0.7	i	i	i	i	.	.	.	.	.	.
Cc1cc(CC(C)C)n(-c2nc3ccccc3c(=O)n2OCC(=O)N(C)C)n1	-4	10*	i	i	i	i	0.0074	0.026*	0.036	0.024*	0.032*	0.017*
O=C(N/N=C/c1ccc(-c2ccccc2)o1)c1ccccc1O	0	80*	8*	i	i	i	0.025*	0.092*	0.032	0.035*	0.052*	0.013*
Clc1ccc(OCc2cn3ccccc3n2)c2ncccc12	-5	-3.7*	i	i	i	i	0.0062	0.0063	0.03	0.0066	0.017	0.0095
N#CC(c1ccc(Cl)cc1)c1ccc2c(C(F)(F)F)cc(C(F)(F)F)nc2n1 (configuration not stated)	-4	22*	60*	i	i	i	0.024*	0.14*	0.031	0.054*	0.067*	0.015*
CCc1ccc(Nc2nnc(SC3CCOC3=O)s2)cc1 (configuration not stated)	-7	-5.3*	i	i	i	i	0.0064	?	0.023*	0.0068	?	0.01
O=C(CCCc1ccncc1)c1ccccc1	.	.	.	.	.	i	.	.	.	.	.	.
CCCCn1nnnc1NCc1cc(OC)c(OC)cc1OC	-5	4.9*	i	i	i	i	0.0092	0.0061	0.031	0.007	0.019	0.01
Cc1n[nH]c(C)c1S(=O)(=O)N(CC(=O)Nc1ccc2c(c1)OCCO2)c1ccc(C(C)C)cc1	-8	-5.1*	i	i	i	i	?	?	0.032	0.0066	0.016*	0.01
COc1ccc([N+](=O)[O-])cc1NC(=O)C(C)c1ccccc1 (configuration not stated)	0	-1.3	i	i	i	i	.	.	.	.	.	.
CC(/C=N/NC(=O)c1ccncc1)=C\c1ccccc1	-7	-1.3	i	i	i	i	.	.	.	.	.	.
COc1ccc(S(=O)(=O)Nc2ccccc2C(=O)NCc2ccco2)cc1Br	-7	-4.1*	i	i	i	i	?	0.0038	0.023*	0.0049*	0.012*	0.0083*
O=C(Nc1cccc(-c2nc3cccnc3s2)c1)c1ccco1	-14	-0.13	i	i	i	i	.	.	.	.	.	.

Screening results deposited in PubChem by several laboratories.
